High-throughput results as filed in PubChem.
Shown are actives, neighbours in structure and some others; about 3.1% of the full set was active somewhere.
KCNQ1 pot = potentiates or activates the human KCNQ1 potassium channel; B-score at 10 µM; CHO-K1 KCNQ1, thallium flux FluxOR fluorescence; hits give high values; hit rate 0.35% among 310,000; AID 2648;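 active means fluorescence ratio B-score, a plate-corrected score, at least three library SD, with initial intensity B-score within 5 SD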
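Medium – assay buffer, equal DMSO in all wells · Material – CHO-K1 cell line with stable KCNQ1 potassium channel expression · Signal – kinetic FluxOR thallium fluorescence, 10-s 1-Hz baseline, 110-s post-stimulus read · Compound – single concentration per compound, DMSO matched to controls · Schedule – 37 °C overnight plating, 90-min dark dye load, 20-min compound pretreatment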
hERG protect = hERG (human) protection from proarrhythmic block; Q12809; CHO-hERG, FluxOR thallium flux, dofetilide IC70 present; activation (rescue from dofetilide block), less the hit threshold, % at 10 µM; hit rate 0.51% among 310,000; AID 1511;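 active means activation above the mean of controls blocked by dofetilide plus 5 SD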;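 further: thallium influx through hERG after potassium depolarization seen as dye fluorescence rise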
KCNK9 block = inhibitors of human KCNK9 two-pore domain potassium channel; Q9NPC2; HEK293 KCNK9, FluxOR thallium flux fluorescence; hits give low values; B-score at 10 µM; hit rate 1.2% among 310,000;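 active means ratio B-score over 3 SD below the library mean, with starting fluorescence within 5 SD of its mean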;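 further: negative B-score means less thallium flux so channel inhibition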
Target sequence (Q9NPC2 whole entry, looked up, the tested form may be a part): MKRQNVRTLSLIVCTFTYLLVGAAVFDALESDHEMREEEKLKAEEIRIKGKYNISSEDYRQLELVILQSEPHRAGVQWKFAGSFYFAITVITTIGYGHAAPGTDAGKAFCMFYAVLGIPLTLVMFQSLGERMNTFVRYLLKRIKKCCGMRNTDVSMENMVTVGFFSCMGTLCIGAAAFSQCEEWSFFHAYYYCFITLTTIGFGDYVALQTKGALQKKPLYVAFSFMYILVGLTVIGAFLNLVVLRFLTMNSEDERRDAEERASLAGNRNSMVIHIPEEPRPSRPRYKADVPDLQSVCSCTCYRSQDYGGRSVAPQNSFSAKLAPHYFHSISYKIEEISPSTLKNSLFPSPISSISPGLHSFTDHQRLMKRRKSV
KCNK3 inh = human KCNK3 channel inhibition, primary screen; O14649; CHO-KCNK3 thallium flux, FluxOR fluorescence; hits give low values; AID 602410; hit rate 0.84% among 340,000; B-score at 10 µM;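 active means B-score under library mean minus 4 SD, starting fluorescence ratio at most library mean plus 5 SD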;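 further: more negative B-score means stronger inhibition of thallium flux through KCNK3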
KCNQ1 block = blocks the human KCNQ1 potassium channel. P51787. hit rate 1.3% among 310,000. CHO-K1 KCNQ1, FluxOR thallium flux fluorescence; hits give high values. AID 2642. B-score at 10 µM;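 active means compounds whose thallium flux B-score, printed positive for inhibition, exceeds three library SD while starting fluorescence stays within three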;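 further: channel opened by potassium depolarization with thallium stimulus after 20 min compound exposure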
KCNK3 inh conf = human KCNK3 channel inhibition, confirmation assay | shares compounds with KCNK3 inh | CHO-KCNK3 thallium flux, FluxOR fluorescence; 0% buffer, 100% carvedilol maximal block | ratio percent of control, % at 10 µM | hit rate 99% among 2,400 | AID 651638;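 active means ratio percent of control, averaged over triplicates, above buffer control mean plus 5 SD, cut at about 64% in these data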;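 further: ratio is the fluorescence rise from min to max over baseline after thallium stimulus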
KCNK3 uninduced = counter-screen for KCNK3 inhibitors: effect in non-induced cells; thallium flux ratio (lower = more inhibition) at 10 µM; non-induced KCNK3 parental cells, FluxOR thallium flux; hits give low values; shares compounds with KCNK3 inh; hit rate 40% among 2,400;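 active means thallium flux ratio, averaged over three wells, more than 5 SD below the buffer control mean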;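 further: host cells are CHO cells without KCNK3 induction; ratio is peak minus trough fluorescence over baseline then normalized to buffer controls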
* hit, by the source's call; i = inactive; x = no result given.

SMILES	KCNQ1 pot	hERG protect	KCNK9 block	KCNK3 inh	KCNQ1 block	KCNK3 inh conf	KCNK3 uninduced
CCCCNc1oc(-c2cccs2)nc1S(=O)(=O)c1ccccc1	i	-10	i	-9.5*	i	127*	0.13*
Cc1ccc(C)c(SCC(=O)Nc2ccc(C)c(S(=O)(=O)N3CCOCC3)c2)c1	x	x	x	i	x	x	x
Cc1nnc(SCC(=O)Nc2nsc(-c3ccc(C(C)(C)C)cc3)n2)s1	i	-14	i	-9.9*	i	102*	i
N#C/C(=C(/O)CSc1nnc(Cc2cccs2)n1C1CCCCC1)c1nc2ccccc2[nH]1	i	-3	i	i	i	x	x
C=CCOC(=O)C1=C(C)NC(C)=C(C(=O)OCC=C)C1c1ccc(C)o1	i	-3	i	-10*	i	104*	i
O=C(/C=C/c1ccc(N2CCCCC2)c([N+](=O)[O-])c1)c1ccc(O)cc1	i	-9	-7.8*	-11*	i	123*	i
COc1ccc(OC)c(NC(=O)C2CCN(C(=O)c3cccs3)CC2)c1	i	-10	i	i	i	x	x
COc1ccc(CCN(Cc2nc(-c3ccccc3)no2)Cc2nc(-c3ccccc3)no2)cc1OC	i	-7	i	-9.2*	i	92*	i
O=C(NC1CCN(C(=O)N2c3ccccc3Sc3ccccc32)CC1)c1ccccc1Cl	i	-3	-7.3*	-10*	i	109*	i
C#CCOc1ccc(C2C(C#N)=C(N)Oc3cc(O)ccc32)cc1 (stereo not drawn)	i	-3	i	-9.5*	i	95*	i
CCOc1ccc(N2CC(C(=O)Nc3cc(S(=O)(=O)N4CCCCC4)ccc3C)CC2=O)cc1 (stereo not drawn)	x	x	x	i	x	x	x
COc1ccc(C)cc1NC(=O)CCNC(=O)Cn1cnc2ccccc2c1=O	i	-6	i	i	i	x	x
COc1cc(N2CCCC2)ccc1[N+](=O)[O-]	i	-5	i	i	i	x	x
CCOC(=O)/C(=N\Nc1ccccc1Cl)N1CCN(C)CC1	i	-6	i	i	i	x	x
COc1cccc(-c2nc(CS(=O)(=O)CC(=O)NCCc3ccccc3)c(C)o2)c1	i	-10	i	i	i	x	x
CCC1Nc2ncnc(N3CCCCC3)c2N(Cc2ccc(OC)cc2)C1=O (stereo not drawn)	x	x	x	i	x	x	x
COc1nc2ccccc2nc1N1CCN(c2ccc(F)cc2)CC1	i	-1	i	-9.8*	i	113*	i
COc1ccccc1/C=N/NC(=O)CSc1ccc2ccccc2n1	i	-7	i	-11*	i	114*	i
O=C1c2ccncc2C(=O)N1Cc1cccc(Cl)c1	i	-2	i	i	i	x	x
Cc1ccc(NC(=O)COC(=O)C2CCC2)cc1S(=O)(=O)N1CCOCC1	x	x	x	i	x	x	x
CC(=O)N1c2ccc(S(=O)(=O)N3CCC(C(=O)N4CCN(c5cc(Cl)ccc5C)CC4)CC3)cc2CC1C (stereo not drawn)	i	-6	i	-9.5*	6*	108*	i
CC(=O)Nc1cccc(NC(=O)CSc2ncc(-c3ccc(Cl)cc3)n2Cc2ccco2)c1	i	-27	i	-11*	7*	119*	0.14*
COc1ccc2c(C)cc(N3CCN(c4ccc(F)cc4)CC3)nc2c1	i	-4	i	-9.5*	i	114*	i
O=C(Nc1cccnc1)c1cc(-c2cccnc2)nc2ccc(Br)cc12	i	-16	-7.7*	-13*	i	124*	0.12*
O=C(O)CSc1ccc2ccccc2n1	i	-1	i	i	i	x	x
CCCC(C)C(=O)Nc1ccccc1C(=O)OCC (stereo not drawn)	i	-2	i	i	i	x	x
CCN(C(=O)CSc1nc2ccccc2c(=O)n1Cc1ccc(C)cc1)C1CCS(=O)(=O)C1 (stereo not drawn)	i	-12	i	-9.5*	i	97*	i
